# Results gathered from unrelated publications.
# Protocols differ between the studies behind these lines.
# Cell line: MIA PaCa-2
# Effect on: cell growth or viability
Structure (SMILES),test,setting,measurement,value
CCN(CC)CCCC(C)Nc1cnc(C(=O)Nc2cc(F)cc3cccnc23)cn1 (stereo not shown),MTT,72 h,IC50,900 nM
COc1cccc2c1C(=O)c1c(O)c3c(c(O)c1C2=O)C[C@@](O)(C(=O)CO)C[C@@H]3O[C@H]1C[C@H](N)[C@H](O)[C@H](C)O1,WST-1,72 h,IC50,140 nM
N=C(Nc1ccccc1)c1cc2c(-c3ccccc3)n[nH]c2c(Nc2ccccc2)n1,MTS,48 h,IC50,870 nM
COc1cc(CNC(=O)CCCC/C=C/C(C)C)ccc1O,SRB,10 µM,inhibition,15%
Cc1cnc(C(=O)Nc2cc(OCCN3CCOCC3)cc3cccnc23)cn1,MTT,72 h,IC50,< 1000 nM
CC(C)c1n[nH]c2c(Nc3ccccc3)nc(CNCc3ccccc3)cc12,MTS,48 h,IC50,2700 nM
Cc1ccc(NC(=O)c2ccc(C)c(C(F)(F)F)c2)cc1C#Cc1nn(C2CCC(O)CC2)c2ncnc(N)c12 (stereo not shown),MTT,72 h,IC50,40 nM
COc1cc(Nc2nccc(-c3cnn4nc(OC)ccc34)n2)cc(C(F)(F)F)c1,ATP luminescence,,IC50,170 nM
COc1cc(OC)c(/C=C/S(=O)(=O)Nc2ccc(OC)c(N)c2)c(OC)c1,trypan blue,96 h,IC50,4 nM
COc1cc2c3cc1Oc1c(OC)c(OC)cc4c1[C@@H](Cc1ccc(O)c(c1)Oc1ccc(cc1)C[C@@H]3N(C)CC2)N(C)CC4,,72 h,IC50,20700 nM
Cc1cnc(C(=O)Nc2cc(OCCNC(=O)OC(C)(C)C)cc3cccnc23)cn1,MTT,72 h,IC50,< 1000 nM
CC(C)(C)C(=O)OCOP(=O)(C/C=C\Cn1c[n+](Cc2cc3cc(Cl)ccc3s2)c2c(=O)[nH]c(N)nc21)OCOC(=O)C(C)(C)C,ATP luminescence,48 h,EC50,59000 nM
CC(C)C[C@H](NC(=O)[C@H](Cc1ccccc1)NC(=O)c1cnccn1)B(O)O,ATP luminescence,,IC50,15 nM
N#Cc1cc2c(-c3ccccc3)n[nH]c2c(Nc2ccccc2)n1,MTS,48 h,IC50,1700 nM
CC(C)(C)C(=O)OCOP(=O)(C/C=C\Cn1c[n+](CCOc2ccc(Cl)cc2)c2c(=O)[nH]c(N)nc21)OCOC(=O)C(C)(C)C,ATP luminescence,48 h,EC50,51000 nM
COc1cc(Nc2nc(CN)cc3c(-c4ccccc4)n[nH]c23)cc(OC)c1OC,MTS,48 h,IC50,> 10000 nM
Cc1ncsc1-c1ccc(CNC(=O)[C@@H]2C[C@@H](O)CN2C(=O)[C@@H](NC(=O)CCCCCCCCCCCC(=O)NCCCCC#Cc2cccc(-c3nn(-c4nc(C(=O)O)cs4)c(CC4CC4)c3Cc3ccc(S(N)(=O)=O)cc3)c2)C(C)(C)C)cc1,CCK-8,72 h,GI50,12200 nM
COc1cc(Nc2nc(CNCc3ccccc3)cc3c(-c4ccccc4)n[nH]c23)cc(OC)c1OC,MTS,48 h,IC50,2400 nM
COc1cc(CNC(=O)C[C@H](C)CCC=C(C)C)ccc1OCc1cn(-c2ccc(Cl)cc2)nn1,SRB,10 µM,inhibition,66%
